Results published in ChEMBL document CHEMBL4513216, “Probing the Open Global Health Chemical Diversity Library for Multistage-Active Starting Points for Next-Generation Antimalarials” (ACS Infect Dis, 2020).

Assay: Toxicity liver stage against HepG2, at 10uM
Type: cell-based
Design: test concentration 10 uM, cell line HepG2-A16-CD81EGFP
Conditions: human, HepG2-A16-CD81EGFP cells; read-out: INHIBITION
Outline: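 Uninfected HepG2-A16-CD81EGFP cells, 3 × 10^3 per well, 1536-well, plated on prespotted compound at 10 μM final, parasite-free screening media added to match infected plates; puromycin 10 μM positive, DMSO 0.5% negative; run in parallel with 48 h PbLuc assay at 37 °C, 5% CO2; viability by CellTiter-Glo luminescence, normalized to controls.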

Work on `c1ccc(CCCN2CC[C@H](c3nnc(-c4cccnc4)o3)C2)cc1` yielded a cytotoxicity at 10 µM of -6.1%.
Work on `Cc1nn(C)cc1C1CC(=O)Nc2c1cnn2C` (stereo not given) yielded a cytotoxicity at 10 µM of 2.8%.
Compound `COc1nn(C)cc1-c1nnc(SCc2cccnc2)n1C` has a cytotoxicity at 10 µM of -2.06%.
Compound `O=C(c1cnn2c1OCCC2)N1CCC(Cc2ccccc2)CC1` has a cytotoxicity at 10 µM of 0.524%.
Work on `COCC1CN(CC2CC2)Cc2ncn(CC3CC3)c21` (stereo not given) yielded a cytotoxicity at 10 µM of 4.42%.
Compound `CCOC[C@@H]1CC[C@H]2[C@H](CCN2C(=O)c2ccncc2F)O1` has a cytotoxicity at 10 µM of -2.86%.
In the case of `CCn1cc(C(=O)Nc2cc(C(=O)OC)ccc2C(=O)OC)cn1`, the cytotoxicity at 10 µM is reported as -1.2%.
Work on `CN(C)CCCNC(=O)CNC(=O)N1CCc2c([nH]c3ccccc23)C1` yielded a cytotoxicity at 10 µM of 3.33%.
`O=C(COc1coc(CN2CCCCC2)cc1=O)Nc1ccc(Cl)cc1` showed a cytotoxicity at 10 µM of 3.48%.
Work on `CCOc1ccc(C2CC(=O)Nc3c2c(=O)nc2sccn32)cc1` (stereo not given) yielded a cytotoxicity at 10 µM of -12.7%.
`CN(C(=O)Cn1nc(-c2ccc(F)cc2)ccc1=O)C1CCS(=O)(=O)C1` (stereo not given) showed a cytotoxicity at 10 µM of -3.57%.
`CCOCCCNC(=O)c1nnn(Cc2ccccc2)c1OC` showed a cytotoxicity at 10 µM of 9.32%.
Work on `Cc1noc(C)c1C(=O)N1CCC(c2cc3cnccc3[nH]2)CC1` yielded a cytotoxicity at 10 µM of 7.07%.
Work on `CCc1cc(O)n2nc(C3CCN(C(=O)c4cccnc4)CC3)cc2n1` yielded a cytotoxicity at 10 µM of 7.09%.
Compound `COc1ccc2c(c1)C(=O)NC1(CC2)CCN(Cc2ccc(F)cc2)C1` (stereo not given) has a cytotoxicity at 10 µM of 8.16%.
With `O=C1CN(C(=O)C2CN(c3cccc(F)c3)CCO2)CCN1` (stereo not given) the cytotoxicity at 10 µM was 5.37%.
`COCCN1CCCC(c2nc(C)n3c(C)c(C)sc23)C1` (stereo not given) gave a cytotoxicity at 10 µM of -21.5%.
`Cc1c(C2CCCN(C(=O)OC(C)(C)C)C2)n2c(nc1=O)CCC2` (stereo not given) showed a cytotoxicity at 10 µM of -16%.
`CNC(=O)C1(c2cnccn2)CCCN1C(=O)c1ccccc1F` (stereo not given) showed a cytotoxicity at 10 µM of -17.1%.
Compound `CNC(=O)C1(c2cnccn2)CCCN1C(=O)c1cccc(C)n1` (stereo not given) has a cytotoxicity at 10 µM of -18.6%.
`O=C(c1cncc(Br)c1)N1CCC(O)(Cn2ccc3ccncc32)CC1` gave a cytotoxicity at 10 µM of 2.44%.
Work on `Cc1ccc2nc(C3CCCN(CC(C)C)C3)nc(O)c2c1` (stereo not given) yielded a cytotoxicity at 10 µM of 5.48%.
For `O=C(CCc1nc(-c2cccnc2)no1)N(CC1CCOC1)C1CC1` (stereo not given), the cytotoxicity at 10 µM was 10.8%.
In the case of `N#CCCCS(=O)(=O)NC1(c2cccc(Cl)c2)CC1`, the cytotoxicity at 10 µM is reported as -1.39%.
`CCN(CC)C(CNC(=O)c1ccnc(N(C)C)c1)c1ccsc1` (stereo not given) showed a cytotoxicity at 10 µM of -149%.
Compound `Cc1cccnc1NC(=O)c1ccc(F)c(S(=O)(=O)N2CCC2)c1` has a cytotoxicity at 10 µM of 4.5%.
`CCSCCC(=O)NCc1cnn(-c2ccc(F)cc2F)c1` gave a cytotoxicity at 10 µM of -5.61%.
`COc1cc2c(cc1OC)CN(C(=O)NC(C)c1nncn1C)CC2` (stereo not given) gave a cytotoxicity at 10 µM of -4.54%.
Compound `CN(c1ccccc1)S(=O)(=O)c1cc2c(c(C(=O)O)c1)OCCO2` has a cytotoxicity at 10 µM of -9.47%.
For `CC(NC(=O)Nc1ccccc1CN1CCOCC1)c1nccs1` (stereo not given), the cytotoxicity at 10 µM was 2.1%.
Compound `CS(=O)(=O)c1ccc(OCCNCc2ccc(F)cc2)cc1` has a cytotoxicity at 10 µM of -8.86%.
Compound `O=C(NCCOc1ncc(Cl)cc1Cl)NCc1ccncc1` has a cytotoxicity at 10 µM of -1.86%.
`NC(=O)CCNC(=O)NCC1(c2ccccc2Cl)CCC1` showed a cytotoxicity at 10 µM of -53.1%.
`CCc1nc2n(n1)CCCC2NC(=O)Nc1cc(OC)ccc1C` (stereo not given) showed a cytotoxicity at 10 µM of 12.7%.
Work on `CN(CC(F)(F)F)C(=O)CNC(=O)Cc1ccccc1O` yielded a cytotoxicity at 10 µM of 6.31%.
`COc1ccc(C2CCCN2C(=O)c2cc3c([nH]c2=O)CCC3)cc1` (stereo not given) gave a cytotoxicity at 10 µM of -10.7%.
`COc1cccc(CN(C)C(=O)CN2CCN(CCO)CC2)c1` showed a cytotoxicity at 10 µM of 12.3%.
Compound `Cc1ccsc1CNC(=O)NC1CCCc2c1cnn2CCO` (stereo not given) has a cytotoxicity at 10 µM of 3.33%.
`CN(Cc1cccc(F)c1)C(=O)CN1CCCCC1Cn1cncn1` (stereo not given) gave a cytotoxicity at 10 µM of -8.25%.
Compound `c1ccc(C2CCCN2Cc2nnnn2C2CC2)cc1` (stereo not given) has a cytotoxicity at 10 µM of -5.04%.
For `O=C1CCCN1Cc1nnc2n1CCN(Cc1ccco1)C2`, the cytotoxicity at 10 µM was 0.686%.
In the case of `CCS(=O)(=O)N1CCN(CCOC)c2ncccc2C1`, the cytotoxicity at 10 µM is reported as 4.37%.
Work on `CCCS(=O)(=O)N1CC[C@H]2O[C@H](c3nnc(C)o3)CC[C@H]21` yielded a cytotoxicity at 10 µM of -77.4%.
Compound `CCOCC1CN(S(=O)(=O)C2CC2)Cc2cnn(C)c21` (stereo not given) has a cytotoxicity at 10 µM of -66.8%.
Compound `O=C(NCC1Cn2nnc(-c3ccsc3)c2CO1)c1ccc[nH]1` (stereo not given) has a cytotoxicity at 10 µM of 2.28%.
With `CCO[C@H]1CN(C(=O)c2ccnnc2)[C@@H]2COC[C@H]12` the cytotoxicity at 10 µM was 0.403%.
Work on `Cn1ccnc1CN1CC[C@@H](NS(C)(=O)=O)[C@@H]1Cc1cccnc1` yielded a cytotoxicity at 10 µM of 8.54%.
Work on `CN(C)C[C@@H]1CN(C(=O)Cc2ccc3ccccc3c2)C[C@@H]1CO` yielded a cytotoxicity at 10 µM of -8.4%.
Compound `Cc1ccc2[nH]c(CN(C)Cc3ccccc3C(=O)O)nc2c1` has a cytotoxicity at 10 µM of 7.01%.
`CC(NC(=O)c1cn(CCC2CCCCC2)nn1)c1cnn(C)c1` (stereo not given) gave a cytotoxicity at 10 µM of 6.2%.
Work on `COc1ccc2nc(O)c(CN(C)Cc3ncc[nH]3)cc2c1` yielded a cytotoxicity at 10 µM of 0.55%.
`O=C(O)C1(n2ccnc2)CCN(Cc2ccc3occc3c2)CC1` showed a cytotoxicity at 10 µM of -4.31%.
`Cc1ccc(CCNC(=O)Cn2nc(C)n(Cc3ccccc3)c2=O)o1` gave a cytotoxicity at 10 µM of 1.33%.
`Cc1cc(CN2CCN(CC3CC3)[C@@H]3CS(=O)(=O)C[C@@H]32)cc(C)c1O` showed a cytotoxicity at 10 µM of 2.78%.
In the case of `O=C(c1cccc(-n2cccn2)c1)N1CCCOC(CN2CCCC2)C1` (stereo not given), the cytotoxicity at 10 µM is reported as -7.33%.
